Results on 3 compounds are retold here after paper PMC11164214 (International Journal of Nanomedicine, 2024).

A short description of one series: In vitro release assay. Format: physicochemical. The settings on record: 37°C. The method in brief: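 Dynamic dialysis, bag MWCO 8–14 kDa. Liposomal DHA, or DHA dispersed in 0.5% w/v carboxymethyl cellulose sodium as control. Incubated in SGF (pH 1.2) for 2 h, then SIF (pH 6.8) for 22 h, at 37 ± 0.5°C with shaking at 150 rpm. Medium sampled at 0.5–24 h and replaced with fresh medium. DHA measured by UV‒Vis after treatment in 2% NaOH:ethanol (4:1, v/v) at 60°C for 30 min; absorbance at 238 nm.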

A short description of series [1]: Intestinal lymphatic transport inhibition study. The conditions noted are these: CHX 3.0 mg/kg i.p. 1 h before, oral 10 mg/kg DHA. Format: in vivo, rats. The method in brief:
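Male Sprague-Dawley rats (200 ± 20 g) given cycloheximide 3.0 mg/kg i.p. to block chylomicron secretion. One hour later, oral DHA suspension or liposomal DHA at 10 mg/kg DHA equivalent. Plasma DHA quantified by validated HPLC‒MS/MS after ether extraction, with artemisinin as internal standard. Means ± SD, n = 4.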

Series [2] in a line: Biodistribution in mesenteric lymph nodes after oral administration. Format: in vivo, mice. The gist of the method:
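Male ICR mice (20 ± 2 g), acclimatised 1 week. Single oral dose of 4 mg/kg DiR as free-dye solution or liposomes (dye at 8% w/w in lipid). Mice killed at 1, 2, 4 and 6 h; intestinal tracts and MLNs excised for ex vivo fluorescence imaging (means ± SD, n = 3). Dil formulations given orally at 4 mg/kg; MLNs examined by CLSM at 4 h.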

Each structure is given as a SMILES string.

With `C[C@H]1[C@@H](O)O[C@@H]2O[C@@]3(C)CC[C@H]4[C@H](C)CC[C@@H]1[C@@]24OO3` [DHA, Dihydroartemisinin], the “cumulative release rate of DHA at 12 h” value in “In vitro release assay” (SGF 2 h then SIF) is 94.29%. In addition, the “DHA released during the first 2 h in SGF” value in the series “In vitro release assay” (SGF pH 1.2, 2 h) is listed as “more than 65%”. Besides, in series [1], the “decrease of AUC0~8 of DHA in CHX pretreated rats” value was “little influence” and the “decrease of Cmax of DHA in CHX pretreated rats” value is “little influence”.
As for `CCCCCCCCCCCCCCCCCCN1/C(=C/C=C/C=C/C=C/C2=[N+](CCCCCCCCCCCCCCCCCC)c3ccccc3C2(C)C)C(C)(C)c2ccccc21.[I-]` [free DiR, 1,1’-dioctadecyl-3,3,3’,3’-tetramethylindotricarbocyaine iodide], the “accumulation / fluorescence signal in the MLNs (ex vivo imaging)” value in series [2] (oral 4 mg/kg DiR) is “rare fluorescence signal”.
Take `CCCCCCCCCCCCCCCCCCN1/C(=C/C=C/C2=[N+](CCCCCCCCCCCCCCCCCC)c3ccccc3C2(C)C)C(C)(C)c2ccccc21.[O-][Cl+3]([O-])([O-])[O-]` [free Dil, 1,1’-Dioctadecyl-3,3,3’,3’-tetramethylindocarbocyanine perchlorate]: the “red fluorescence signal in the MLNs (CLSM)” value in series [2] (oral 4 mg/kg Dil, 4 h) was “negligible”.
